One may read the EC50 as the midpoint of the concentration-response curve.

Activity calls are given as the source filed them. No cut-off for these calls is given here.

Assay [1] has as its system Astrocyte. Put plainly: Increase of EAAT2 expression in mouse primary astrocytes after 24 hrs by Western blot analysis relative to GAPDH protein expression. Format: functional, cell-based. The method, boiled down:
(§1)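 PA-EAAT2 cells (primary astrocyte line stably expressing EAAT2 mRNA) were exposed for 24 h to a 6-point series (0.1, 0.3, 1.0, 5.0, 10.0, 30.0 μM). EAAT2 protein was measured by Western blot and normalised separately to β-actin or GAPDH. Fold increase and EC50 were derived from the dose-response. Values are means of four separate experiments.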
(In general: Immunoblotting shows a protein as a band on a membrane.)

The test system of assay [2] is Astrocyte. Put plainly: Increase of EAAT2 expression in mouse primary astrocytes at 10 uM after 4 hrs by Western blot analysis relative to control. The format is functional. The method, boiled down: (§2)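 PA-EAAT2 cells (primary astrocyte line stably expressing EAAT2 mRNA) were incubated with compound at 10 μM for 4 h or 24 h. Cells were then harvested and EAAT2 protein measured by Western blot. Results are given as fold increase over DMSO control.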

Assay [3] concerns Astrocyte. Put plainly: Increase of EAAT2 expression in mouse primary astrocytes at 10 uM after 24 hrs by Western blot analysis relative to GAPDH protein expression. Format: functional. The method, boiled down: as §1
For assay [4], the system named is Astrocyte. The experiment in a line: Increase of EAAT2 expression in mouse primary astrocytes after 24 hrs by Western blot analysis relative to beta-actin protein expression. Format: functional, cell-based. In outline:
as §1

Assay [5] has as its system Astrocyte. Put plainly: Increase of EAAT2 expression in mouse primary astrocytes at 1 uM after 24 hrs by Western blot analysis relative to beta-actin protein expression. Format: functional. The method, boiled down:
as §1

Assay [6] relates to Astrocyte. Put plainly: Increase of EAAT2 expression in mouse primary astrocytes at 10 uM after 24 hrs by Western blot analysis relative to beta-actin protein expression. The format is functional. The method, boiled down:
as §1

In assay [7] the test system is Astrocyte. Put plainly: Increase of EAAT2 expression in mouse primary astrocytes at 10 uM after 24 hrs by Western blot analysis relative to control. Format: functional. In outline:
as §2

Assay [8] relates to Astrocyte. Put plainly: Increase of EAAT2 expression in mouse primary astrocytes at 1 uM after 24 hrs by Western blot analysis relative to GAPDH protein expression. Format: functional. In outline:
as §1

Assay [9] has as its system Astrocyte. The experiment in a line: Increase of EAAT2 expression in mouse primary astrocytes at <5 uM after 24 hrs by Western blot analysis relative to control. The format is functional.

Turning to `Clc1cccc(CSc2ccc(-c3ccccn3)nn2)c1`, the EC50 amounted to 0.5 µM in assay [1] and 1.7 µM in assay [4]. The “fold change (FC)” value in assay [2] came to 2.1; in [3], 3.8; in assay [5] it was 4; in assay [6], 4.1; in assay [7] it was 4.1; in assay [8], 4.2.

With `Fc1cccc(Cl)c1CCSc1ccc(-c2ccccn2)nn1`, the concentration for a half-maximal effect (EC50) in assay [1] and in [4] was 3.3 µM throughout. Also, the “fold change (FC)” value in assay [2] is recorded as 1.9; in assay [9], >6; in [3], 5.3; in assay [5], 1.2; in assay [6], 6.7; in assay [7], 6.7. Also, the “fold change (FC)” value in assay [8] worked out at 1.2.

Consider `c1ccc(-c2ccc(SC3CCCc4ccccc43)nn2)nc1` (stereo not given), for which the EC50 in assay [1] was found to be 1.7 µM; in assay [4] it was 1.9 µM. Moreover, in [2], the “fold change (FC)” value is “inactive”. Also, the “fold change (FC)” value is 4.5 in assay [3]; 2.4 in assay [5]; 5.3 in assay [6]; 5.3 in assay [7]; 2.8 in [8].

As to `Cc1ccccc1CSc1ccc(-c2ccccn2)nn1`, the concentration for a half-maximal effect (EC50) in [1] is 1.8 µM; in [4], 2.6 µM. Moreover, the “fold change (FC)” value is reported as 1.7 in assay [2]; 3.1 in [3]; 1 in assay [5]; 3.5 in assay [6]; 3.5 in [7]; 1 in assay [8].

Consider `Clc1cccc(Cl)c1CSc1ccc(-c2ccccn2)nn1`, for which the EC50 in assay [1] and in assay [4] was 0.5 µM throughout. In addition, the “fold change (FC)” value in assay [2] was 1.5; in assay [3], 3.5; in [5], 3; in [6], 3.9; in assay [7], 3.9; in assay [8], 3.5.

As to `Fc1ccc(CSc2ccc(-c3ccccn3)nn2)c(F)c1`, the EC50 in assay [1] and in [4] was 2.6 µM in each case. In addition, the “fold change (FC)” value in assay [2] is 2.4; in assay [3], 3.7; in assay [5] it was 1; in assay [6], 3.8; in assay [7] it was 3.8; in [8] it was 1.

Turning to `CC(Sc1ccc(-c2ccccn2)nn1)c1c(F)cccc1Cl` (stereo not given), the EC50 was determined as 2.4 µM in [1] and 3.9 µM in assay [4]. For the same compound, the “fold change (FC)” value is 1.7 in [2]; 5.2 in [3]; 1.5 in [5]; 5.5 in [6]; 5.5 in assay [7]; 1.8 in assay [8].

Take `Clc1ccccc1CSc1ccc(-c2ccccn2)nn1`: the results for the EC50 in [1] and in [4] were 3.2 µM and 3.3 µM, respectively. For the same compound, the “fold change (FC)” value was determined as 2.1 in assay [2]; 4.5 in [3]; 1.1 in [5]; 4 in assay [6]; 4 in assay [7]; 1.6 in assay [8].

As for `CCCNC(=O)c1ccc(-c2ccccn2)nn1`, in assay [2], the “fold change (FC)” value is “inactive”. In addition, the “fold change (FC)” value in [7] is given as 1.2.

`Fc1cc(F)c(CSc2ccc(-c3ccccn3)nn2)c(F)c1`: the “fold change (FC)” value in assay [2] worked out at 1.6; in assay [7] it was 2.4.

`Clc1ccccc1CSc1ccc(-c2ccncc2)nn1`: the figures for the “fold change (FC)” value in assay [2] and in assay [7] were 1.5 and 1.7, respectively.

For `Cc1ccc(CSc2ccc(-c3ccccn3)nn2)cc1`, the results for the “fold change (FC)” value in assay [2] and in [7] were 2.1 and 2.6, respectively.

On to `Clc1ccccc1CCSc1ccc(-c2ccccn2)nn1`, for which the EC50 amounted to 5.1 µM in assay [1] and 4.7 µM in assay [4]. The “fold change (FC)” value in assay [2] was 1.7; in assay [3] it was 4.5; in [5], 1; in [6] it was 4.8; in assay [7], 4.8; in assay [8], 1.

As for `CCSc1ccc(-c2ccccn2)nn1`, the “fold change (FC)” value in [2] amounted to 1.6; in assay [7] it was 1.9.

Turning to `Cc1cc(C)c(CSc2ccc(-c3ccccn3)nn2)c(C)c1`, the EC50 in [1] turned out to be 2.1 µM; in assay [4], 2.4 µM. Moreover, the “fold change (FC)” value in [2] was 1.7; in assay [3] it was 4.8; in assay [5], 1.5; in assay [6], 4.7; in assay [7], 4.7; in assay [8], 1.6.

Consider `Cc1cccc(C)c1CSc1ccc(-c2ccccn2)nn1`, for which the EC50 in assay [1] came out at 2.4 µM; in assay [4] it was 2.6 µM. For the same compound, in assay [2], the “fold change (FC)” value was “inactive”. For the same compound, the “fold change (FC)” value in assay [9] is reported as >6; in assay [3], 6.4; in assay [5], 2; in [6] it was 6.5; in assay [7], 6.5; in assay [8], 2.

Regarding `CC(Oc1ccc(-c2ccccn2)nn1)c1c(F)cccc1Cl` (stereo not given), the “fold change (FC)” value is reported as 1.6 in assay [2] and 3 in [7].

For the compound `Cc1ccc(Sc2ccc(-c3ccccn3)nn2)c(C)c1`, the “fold change (FC)” value came out at 1.2 in [2] and 2.2 in [7].

Regarding `Fc1ccc(CSc2ccc(-c3ccccn3)nn2)cc1`, the figures for the “fold change (FC)” value in assay [2] and in assay [7] were 2.5 and 2.6, respectively.

For `c1ccc(CSc2ccc(-c3ccccn3)nn2)cc1`, the “fold change (FC)” value in [2] is given as 1.3; in assay [7], 3.

Turning to `Fc1cccc(Cl)c1CSc1ccc(-c2ccncc2)nn1`, the “fold change (FC)” value in assay [2] is “inactive”. Besides, the “fold change (FC)” value in assay [7] stood at 1.9.

Consider `Sc1ccc(-c2ccccn2)nn1`, for which the “fold change (FC)” value in assay [2] is “inactive”. Moreover, the “fold change (FC)” value in assay [7] worked out at 2.

With `O=S(=O)(Cc1c(F)cccc1Cl)c1ccc(-c2ccccn2)nn1`, the “fold change (FC)” value is reported as 1.4 in assay [2] and 2.8 in [7].

Consider `Cc1ccc(CSc2ccc(-c3ccccn3)nn2)c(C)c1`, for which the EC50 in [1] turned out to be 1.8 µM; in assay [4] it was 2.7 µM. The “fold change (FC)” value in assay [2] is given as 1.9; in assay [9], >6; in assay [3] it was 6; in assay [5], 2; in assay [6], 6.4; in [7], 6.4. In addition, the “fold change (FC)” value in assay [8] worked out at 2.2.

With `Cc1ccccc1CNC(=O)c1ccc(-c2ccccn2)nn1`, the “fold change (FC)” value in [2] is “inactive”. Besides, in assay [7], the “fold change (FC)” value stood at 1.4.

For the origin of these results see ChEMBL document CHEMBL1833913, “Structure-activity relationship study of pyridazine derivatives as glutamate transporter EAAT2 activators” (Bioorg Med Chem Lett, 2011).
